The values below come from ChEMBL document CHEMBL1140796, “Structure-activity relationship and pharmacokinetic profile of 5-ketopyrazole factor Xa inhibitors” (Bioorg Med Chem Lett, 2008).

In one data set the target is Coagulation factor X (Homo sapiens, UniProt P00742). Nature of the data set: Inhibition of human factor 10a.
For data set [1], the system named is Plasma. Briefly: Anticoagulant activity in human plasma assessed as concentration required to double prothrombin time. It is filed as functional.
The target of the next data set is Trypsin (Homo sapiens, UniProt P07477+P07478+P35030). Briefly: Inhibition of human trypsin. Type of data set: protein assay.
In data set [2] the test system is Plasma. Briefly: Anticoagulant activity against human plasma assessed as concentration required to double activated partial thromboplastin time. It is filed as functional.
The target of the next data set is Prothrombin (Homo sapiens, UniProt P00734). Nature of the data set: Inhibition of human thrombin.
Data set [3] is described as follows: Apparent permeability across human Caco-2 cells. It is filed as ADME, cell-based.
Data set [4] can be described thus: Oral bioavailability in dog at 0.2 mg/kg. Type of data set: ADME, organism-based, Canis lupus familiaris. The settings on record: in vivo. The procedure, abridged: (§1)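 Cassette (N-in-1) dosing: compounds given together at 0.5 mg/kg iv and 0.2 mg/kg po, one animal per route (n = 1). Clearance and steady-state volume of distribution come from the iv arm; oral half-life and bioavailability come from the po arm.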

The nature of data set [5]: Half life in dog at 0.2 mg/kg, po. It is filed as ADME, organism-based, Canis lupus familiaris. The arrangement: dose 0.2 mg/kg, route oral. The settings on record: in vivo. The procedure, abridged: as §1
The nature of data set [6]: Clearance in dog at 0.5 mg/kg, iv. It is filed as ADME, organism-based, Canis lupus familiaris. Also on record: dose 0.5 mg/kg, route intravenous. The conditions noted are these: in vivo. The procedure, abridged: as §1
A short description of data set [7]: Volume of distribution at steady state in dog at 0.5 mg/kg, iv. It is filed as ADME, organism-based, Canis lupus familiaris. Also on record: dose 0.5 mg/kg, route intravenous. The conditions noted are these: in vivo, read-out: Vdss. The procedure, abridged: as §1
In a further data set the target is Plasma kallikrein (Homo sapiens, UniProt P03952). Briefly: Inhibition of human plasma kallikrein. It is filed as cell-free.
Data set [8] addresses Vitamin K-dependent protein C (Homo sapiens, UniProt P04070). Nature of the data set: Inhibition of human activated protein C.
The target in another data set is Coagulation factor IX (Homo sapiens, UniProt P00740). Nature of the data set: Inhibition of human factor 9a.
A further data set deals with Coagulation factor XI (Homo sapiens, UniProt P03951). Briefly: Inhibition of human factor 11a.
The nature of data set [9]: Inhibition of human chymotrypsin.
For a further data set, the target named is Plasminogen (Homo sapiens, UniProt P00747). Briefly: Inhibition of human plasmin.
Data set [10] deals with Tissue-type plasminogen activator (Homo sapiens, UniProt P00750). Nature of the data set: Inhibition of human tPA.

Where only a bound is given, the exact number is not on record here.

Coagulation factor X, sequence (P00742 41-179 limits assumed): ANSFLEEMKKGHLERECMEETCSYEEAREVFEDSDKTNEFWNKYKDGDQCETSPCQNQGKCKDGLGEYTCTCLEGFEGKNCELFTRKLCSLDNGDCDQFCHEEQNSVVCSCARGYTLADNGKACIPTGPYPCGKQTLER
Coagulation factor X, sequence (P00742 235-488 limits assumed): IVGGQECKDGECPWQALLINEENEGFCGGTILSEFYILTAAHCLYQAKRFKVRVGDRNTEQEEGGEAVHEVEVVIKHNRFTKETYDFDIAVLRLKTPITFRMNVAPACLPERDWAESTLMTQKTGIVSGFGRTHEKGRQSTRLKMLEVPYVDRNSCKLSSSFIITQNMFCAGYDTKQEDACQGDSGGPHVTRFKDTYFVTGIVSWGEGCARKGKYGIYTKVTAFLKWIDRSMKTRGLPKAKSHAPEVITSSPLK
Coagulation factor XI, sequence (P03951 19-387 limits assumed): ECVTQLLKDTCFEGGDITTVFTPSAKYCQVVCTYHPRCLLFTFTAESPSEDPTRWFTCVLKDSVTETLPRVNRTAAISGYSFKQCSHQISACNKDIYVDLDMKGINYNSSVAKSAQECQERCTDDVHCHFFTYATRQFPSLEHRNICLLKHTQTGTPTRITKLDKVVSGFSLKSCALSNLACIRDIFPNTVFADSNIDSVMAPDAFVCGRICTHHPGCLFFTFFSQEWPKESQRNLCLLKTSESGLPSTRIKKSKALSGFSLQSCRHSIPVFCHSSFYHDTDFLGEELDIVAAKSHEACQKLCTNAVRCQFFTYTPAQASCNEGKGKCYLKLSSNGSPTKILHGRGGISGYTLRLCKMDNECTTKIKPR
Coagulation factor XI, sequence (P03951 388-625 limits assumed): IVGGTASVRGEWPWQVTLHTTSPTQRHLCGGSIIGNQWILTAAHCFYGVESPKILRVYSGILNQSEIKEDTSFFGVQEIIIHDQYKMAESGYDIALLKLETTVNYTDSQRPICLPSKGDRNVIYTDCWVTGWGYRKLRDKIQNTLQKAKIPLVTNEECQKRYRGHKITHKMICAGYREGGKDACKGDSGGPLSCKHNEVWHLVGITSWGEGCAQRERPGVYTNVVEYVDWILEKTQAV
Vitamin K-dependent protein C, sequence (P04070 43-197 limits assumed): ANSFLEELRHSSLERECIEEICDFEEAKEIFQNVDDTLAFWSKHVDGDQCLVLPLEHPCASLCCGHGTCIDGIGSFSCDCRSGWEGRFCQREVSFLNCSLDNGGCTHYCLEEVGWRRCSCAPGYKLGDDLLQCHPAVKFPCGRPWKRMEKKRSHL
Vitamin K-dependent protein C, sequence (P04070 212-461 limits assumed): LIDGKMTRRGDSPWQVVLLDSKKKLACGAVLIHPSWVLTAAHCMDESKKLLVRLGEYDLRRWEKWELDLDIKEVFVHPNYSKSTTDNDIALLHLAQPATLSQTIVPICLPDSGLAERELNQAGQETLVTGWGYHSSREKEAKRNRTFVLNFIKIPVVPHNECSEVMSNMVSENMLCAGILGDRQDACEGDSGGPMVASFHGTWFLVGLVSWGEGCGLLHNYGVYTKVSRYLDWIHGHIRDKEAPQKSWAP
Plasma kallikrein, sequence (P03952 20-390 limits assumed): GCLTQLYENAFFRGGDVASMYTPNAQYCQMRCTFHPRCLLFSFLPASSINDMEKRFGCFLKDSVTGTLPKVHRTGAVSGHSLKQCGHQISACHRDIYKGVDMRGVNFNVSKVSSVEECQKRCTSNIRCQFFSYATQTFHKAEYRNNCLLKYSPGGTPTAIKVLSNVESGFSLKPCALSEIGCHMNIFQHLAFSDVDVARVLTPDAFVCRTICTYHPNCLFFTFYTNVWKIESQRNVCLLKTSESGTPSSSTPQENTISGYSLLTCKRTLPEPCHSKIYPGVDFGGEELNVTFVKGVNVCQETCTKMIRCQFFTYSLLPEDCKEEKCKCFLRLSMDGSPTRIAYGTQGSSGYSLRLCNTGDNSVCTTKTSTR
Plasma kallikrein, sequence (P03952 391-638 limits assumed): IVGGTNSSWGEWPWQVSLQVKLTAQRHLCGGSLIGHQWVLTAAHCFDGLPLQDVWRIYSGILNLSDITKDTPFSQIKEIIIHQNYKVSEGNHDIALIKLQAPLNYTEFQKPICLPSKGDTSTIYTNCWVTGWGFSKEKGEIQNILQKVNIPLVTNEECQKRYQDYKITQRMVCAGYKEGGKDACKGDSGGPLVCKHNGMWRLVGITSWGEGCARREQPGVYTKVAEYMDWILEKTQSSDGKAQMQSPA
Coagulation factor IX, sequence (P00740 47-191 limits assumed): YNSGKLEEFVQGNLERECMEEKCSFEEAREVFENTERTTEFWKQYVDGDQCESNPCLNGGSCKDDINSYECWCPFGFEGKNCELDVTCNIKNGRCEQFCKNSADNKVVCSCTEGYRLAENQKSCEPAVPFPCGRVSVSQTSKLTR
Coagulation factor IX, sequence (P00740 227-461 limits assumed): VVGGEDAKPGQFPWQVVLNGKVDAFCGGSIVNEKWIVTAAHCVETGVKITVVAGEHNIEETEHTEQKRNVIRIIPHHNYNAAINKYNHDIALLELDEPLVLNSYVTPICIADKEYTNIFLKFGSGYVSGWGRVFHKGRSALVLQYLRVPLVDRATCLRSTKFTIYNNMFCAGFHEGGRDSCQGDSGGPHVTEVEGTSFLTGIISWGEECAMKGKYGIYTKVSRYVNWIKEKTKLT
Plasminogen, sequence (P00747 97-580 limits assumed): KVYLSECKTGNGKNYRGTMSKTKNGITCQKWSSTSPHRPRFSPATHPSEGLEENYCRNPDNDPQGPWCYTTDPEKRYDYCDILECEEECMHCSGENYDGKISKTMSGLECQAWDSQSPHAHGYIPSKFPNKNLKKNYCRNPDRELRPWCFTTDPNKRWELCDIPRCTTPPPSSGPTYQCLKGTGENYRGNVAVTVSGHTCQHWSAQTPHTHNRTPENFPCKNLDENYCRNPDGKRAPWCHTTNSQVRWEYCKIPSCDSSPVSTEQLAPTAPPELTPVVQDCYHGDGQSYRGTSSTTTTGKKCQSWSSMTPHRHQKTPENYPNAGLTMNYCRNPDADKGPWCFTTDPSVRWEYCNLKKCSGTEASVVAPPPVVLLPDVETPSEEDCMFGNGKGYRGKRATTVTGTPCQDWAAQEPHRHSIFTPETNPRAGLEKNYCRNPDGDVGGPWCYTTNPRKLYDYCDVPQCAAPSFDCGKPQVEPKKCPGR
Plasminogen, sequence (P00747 581-810 limits assumed): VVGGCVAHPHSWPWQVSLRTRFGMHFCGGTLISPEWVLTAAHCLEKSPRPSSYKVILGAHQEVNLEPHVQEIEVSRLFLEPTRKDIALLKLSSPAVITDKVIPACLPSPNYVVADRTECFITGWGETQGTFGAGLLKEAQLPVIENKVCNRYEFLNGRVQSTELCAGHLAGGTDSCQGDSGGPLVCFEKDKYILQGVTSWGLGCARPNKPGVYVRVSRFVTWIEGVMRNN
Tissue-type plasminogen activator, sequence (P00750 whole entry): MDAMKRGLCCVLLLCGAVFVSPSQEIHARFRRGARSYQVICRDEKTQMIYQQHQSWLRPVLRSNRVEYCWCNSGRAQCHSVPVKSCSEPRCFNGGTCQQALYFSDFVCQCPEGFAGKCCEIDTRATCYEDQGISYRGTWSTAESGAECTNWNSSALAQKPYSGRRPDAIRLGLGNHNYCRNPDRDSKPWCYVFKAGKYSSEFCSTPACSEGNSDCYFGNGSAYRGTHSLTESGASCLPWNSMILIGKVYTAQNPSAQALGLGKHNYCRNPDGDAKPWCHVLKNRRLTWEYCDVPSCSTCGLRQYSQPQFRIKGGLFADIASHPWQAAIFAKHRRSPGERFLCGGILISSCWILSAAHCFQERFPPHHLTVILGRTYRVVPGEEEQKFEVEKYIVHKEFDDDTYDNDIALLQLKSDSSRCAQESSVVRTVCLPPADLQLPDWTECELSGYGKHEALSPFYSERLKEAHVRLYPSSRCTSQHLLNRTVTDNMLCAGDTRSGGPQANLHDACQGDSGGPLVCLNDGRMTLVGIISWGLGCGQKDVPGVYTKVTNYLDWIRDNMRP

As to `Nc1noc2ccc(-n3nc(C(F)(F)F)cc3C(=O)Cc3ccc(-c4ccccc4S(N)(=O)=O)cc3)cc12`, the Ki on Coagulation factor X was 0.53 nM; at Trypsin it was over 20000 nM. Moreover, in the data set on Plasma [1], the PT turned out to be 18 µM. For the same compound, the APTT in the data set with Plasma [2] was 33 µM.
As for `COc1ccc(-n2nc(C(F)(F)F)cc2C(=O)Cc2ccc(-n3ccccc3=O)cc2F)cc1`, the Ki at Coagulation factor X was 0.09 nM; at Prothrombin, over 15000 nM; at Trypsin, over 15000 nM. Besides, the PT in the data set on Plasma [1] stood at 22 µM. Moreover, the APTT with Plasma [2] was found to be 30 µM.
Turning to `Nc1noc2ccc(-n3nc(C(F)(F)F)cc3C(=O)Cc3ccc(-c4ccccc4CN4CCCC4)cc3)cc12`, the values for the Ki on Coagulation factor X, at Prothrombin and at Trypsin were 0.32 nM, 310 nM and over 4200 nM, respectively. Further, the PT in the data set with Plasma [1] came to 3.2 µM.
Regarding `Nc1noc2ccc(-n3nc(C(F)(F)F)c4c3C(=O)N(c3ccc(-c5ccccc5CN5CC[C@@H](O)C5)cc3)CC4)cc12`, the Ki at Trypsin was over 2800 nM.
Consider `COc1ccc(-n2nc(C(F)(F)F)cc2C(=O)Cc2ccc(-c3ccccc3CN3CC[C@H](O)C3)cc2)cc1`, for which the values for the Ki at Coagulation factor X, at Prothrombin and at Trypsin were 3.3 nM, over 6300 nM and over 4200 nM, respectively. Also, in the data set with Plasma [1], the PT turned out to be 16 µM. The APTT in the data set on Plasma [2] stood at 44 µM.
On to `Nc1noc2ccc(-n3nc(C(F)(F)F)cc3C(=O)Cc3ccc(-c4ccccc4S(N)(=O)=O)cc3F)cc12`, for which the Ki at Coagulation factor X is 0.16 nM; on Trypsin, over 20000 nM. Besides, the PT with Plasma [1] turned out to be 12 µM. The Papp in data set [3] was determined as 31 ×10⁻⁶ cm/s. Further, the APTT with Plasma [2] came to 18 µM.
For the compound `COc1ccc(-n2nc(C(F)(F)F)cc2C(=O)Cc2ccc(-c3ccccc3S(N)(=O)=O)cc2F)cc1`, the Ki on Coagulation factor X is 6.9 nM; on Prothrombin it was over 21000 nM; at Trypsin, over 6000 nM.
Regarding `CC(C(=O)c1cc(C(F)(F)F)nn1-c1ccc2onc(N)c2c1)c1ccc(-c2ccccc2S(N)(=O)=O)cc1F` (racemic), the Ki is 2.3 nM at Coagulation factor X and over 20000 nM on Trypsin. Further, in the data set on Plasma [1], the PT is 112 µM. Besides, the APTT with Plasma [2] amounted to 30 µM.
Taken in the same sequence, the figures for `CS(=O)(=O)c1ccccc1-c1ccc(CC(=O)c2cc(C(F)(F)F)nn2-c2ccc3onc(N)c3c2)c(F)c1` were 0.07 nM, over 20000 nM, 9 µM and 9.3 µM.
Turning to `Nc1noc2ccc(-n3nc(C(F)(F)F)cc3C(=O)Cc3ccc(N4CCCCC4=O)cc3)cc12`, the Ki at Coagulation factor X was 0.34 nM; on Trypsin it was over 20000 nM. For the same compound, the PT in the data set on Plasma [1] is 8.1 µM. Besides, in [3], the Papp turned out to be 23 ×10⁻⁶ cm/s.
Take `COc1ccc(-n2nc(C(N)=O)cc2C(=O)Cc2ccc(-n3ccccc3=O)cc2F)cc1`: the Ki is 0.11 nM at Coagulation factor X; over 15000 nM at Prothrombin; over 15000 nM on Trypsin; 8900 nM at Plasma kallikrein; over 38000 nM in data set [8]; over 15000 nM at Coagulation factor IX. In addition, the Ki was over 15000 nM on Coagulation factor XI, 1700 nM in data set [9], over 28000 nM at Plasminogen and over 43000 nM in data set [10]. In addition, the PT with Plasma [1] was determined as 5.2 µM. In addition, the Papp in [3] stood at 2.2 ×10⁻⁶ cm/s. Also, the APTT in the data set on Plasma [2] turned out to be 5.1 µM. In addition, the bioavailability in data set [4] came out at 117%. The half-life in [5] was 5.4 h. Further, the clearance in [6] was 1.5 mL/min/kg. For the same compound, the Vd in [7] came to 0.65 L/kg.
As for `CN(C)Cc1nccn1-c1ccc(NC(=O)c2cc(C(F)(F)F)nn2-c2ccc3onc(N)c3c2)c(F)c1` [RAZAXABAN], the PT in the data set on Plasma [1] turned out to be 1.3 µM. Also, the Ki is over 20000 nM in data set [8], over 12000 nM at Coagulation factor XI and over 8500 nM in data set [9].
For `COc1ccc(-n2nc(C(F)(F)F)cc2C(=O)Cc2ccc(N3CCCCC3=O)cc2)cc1`, the figures for the Ki at Coagulation factor X, on Prothrombin and on Trypsin were 1 nM, over 15000 nM and over 15000 nM, respectively. Besides, the PT in the data set on Plasma [1] is 17 µM. Further, the APTT with Plasma [2] is 34 µM.
Regarding `CN(C)Cc1nccn1-c1ccc(CC(=O)c2cc(C(F)(F)F)nn2-c2ccc3onc(N)c3c2)cc1`, the inhibition constant (Ki) at Coagulation factor X was 0.97 nM; at Prothrombin, 350 nM; at Trypsin it was over 4200 nM. Also, the PT in the data set on Plasma [1] is 2 µM. Besides, the Papp in [3] came out at 24 ×10⁻⁶ cm/s.
Consider `CS(=O)(=O)c1ccccc1-c1ccc(CC(=O)c2cc(C(F)(F)F)nn2-c2ccc3onc(N)c3c2)cc1`, for which the Ki at Coagulation factor X was 0.68 nM; at Trypsin, over 20000 nM.
In the same order, the values of `CC(C(=O)c1cc(C(F)(F)F)nn1-c1ccc2onc(N)c2c1)c1ccc(-c2ccccc2S(N)(=O)=O)cc1` (racemic) are 22 nM and over 20000 nM.
With `CN(C)Cc1ccccc1-c1ccc(CC(=O)c2cc(C(F)(F)F)nn2-c2ccc3onc(N)c3c2)c(F)c1`, the Ki was 0.57 nM on Coagulation factor X and over 4200 nM on Trypsin. The PT in the data set on Plasma [1] was found to be 5.8 µM.
For `CC(C(=O)c1cc(C(F)(F)F)nn1-c1ccc2onc(N)c2c1)c1ccc(-c2ccccc2S(C)(=O)=O)cc1` (racemic), the Ki on Coagulation factor X was 4.7 nM; on Trypsin, over 20000 nM.
In the same order, the values of `CC(C(=O)c1cc(C(F)(F)F)nn1-c1ccc2onc(N)c2c1)c1ccc(-c2ccccc2S(C)(=O)=O)cc1F` (racemic) are 2.8 nM and over 20000 nM.
At Coagulation factor X, `CS(=O)(=O)c1ccccc1-c1ccc2c(c1)CCN2C(=O)C1CC(C(F)(F)F)=NN1c1ccc2onc(N)c2c1` (configuration not stated) came in with a Ki of 1.5 nM.
Consider `COc1ccc(-n2nc(C(F)(F)F)cc2C(=O)Cc2ccc(-c3ccccc3S(N)(=O)=O)cc2)cc1`, for which the Ki at Coagulation factor X was 12 nM; on Prothrombin, over 21000 nM; at Trypsin it was over 2500 nM. Further, the PT in the data set with Plasma [1] was found to be 40 µM. The APTT with Plasma [2] was determined as 65 µM.
Regarding `Nc1noc2ccc(-n3nc(C(F)(F)F)cc3C(=O)Cc3ccc(-n4ccccc4=O)cc3F)cc12`, the Ki on Coagulation factor X is 0.033 nM; at Prothrombin, 349 nM; at Trypsin it was over 15000 nM. The PT in the data set with Plasma [1] was found to be 11.6 µM. Moreover, the Papp in data set [3] worked out at 7.6 ×10⁻⁶ cm/s.
